Most compounds without a hit are left out; they make up all but 2.9% or so of the library.
KLK7 zymogen act: proKLK7 (human) activation, primary screen. purified proKLK7, EDANS-DABCYL substrate fluorescence; 100% is mature enzyme control, 0% vehicle. P49862. 370,000 tested, 0.9% active. activation, % at 7 µM. AID 652039;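 active = activation above the mean of all tested compounds plus 3 SD, computed per campaign excluding outliers beyond control limits, cut at about 13% in these data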
Runt-SMMHC FRET: Runt domain-CBFb-SMMHC interaction inhibition; Q01196+Q13951; 220,000 tested, 0.74% active; Cerulean-Runt/Venus-CBFb-SMMHC FRET ratio 530/480, 1 h; inhibition, % at 20 µM;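 active = mean inhibition across duplicate retests at 20 µM reaching about 50%, limit read from the data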;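 note: 0% = DMSO wells and 100% = wells with excess untagged CBFb-SMMHC; inhibitors lower the FRET ratio by blocking Runt binding to CBFb-SMMHC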
Target sequence (Q01196 whole entry, looked up, the tested form may be a part): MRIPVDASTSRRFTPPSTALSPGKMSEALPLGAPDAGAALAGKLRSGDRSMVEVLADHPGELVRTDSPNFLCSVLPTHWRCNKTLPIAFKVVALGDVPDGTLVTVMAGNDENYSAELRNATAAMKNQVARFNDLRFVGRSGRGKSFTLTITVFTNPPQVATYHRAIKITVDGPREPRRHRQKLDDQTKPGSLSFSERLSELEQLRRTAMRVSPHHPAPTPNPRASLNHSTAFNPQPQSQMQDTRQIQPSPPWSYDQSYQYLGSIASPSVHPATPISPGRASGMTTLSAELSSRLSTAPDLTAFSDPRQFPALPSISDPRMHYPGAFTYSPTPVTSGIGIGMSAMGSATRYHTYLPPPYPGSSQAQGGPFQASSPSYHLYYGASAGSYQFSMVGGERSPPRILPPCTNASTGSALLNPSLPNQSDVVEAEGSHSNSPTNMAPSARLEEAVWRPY
Target sequence (Q13951 whole entry, looked up, the tested form may be a part): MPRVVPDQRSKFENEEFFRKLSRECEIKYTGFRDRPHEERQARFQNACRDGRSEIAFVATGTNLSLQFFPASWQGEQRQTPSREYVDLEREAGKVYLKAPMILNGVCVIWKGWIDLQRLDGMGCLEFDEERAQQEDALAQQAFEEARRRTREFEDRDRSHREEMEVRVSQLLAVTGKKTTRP
Runt-CBFb FRET: inhibitors of human RUNX1 Runt domain binding to CBFb; Q01196+Q13951; Cerulean-Runt/Venus-CBFb FRET ratio 530/480, 1 h; inhibition, % at 20 µM; 220,000 tested, 0.46% active; AID 1496;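 active = inhibition over about 50% at 20 µM in the single-dose screen, limit read from the data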;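 note: 0% = DMSO wells and 100% = excess unlabeled CBFb competitor control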
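Schedule: protein complex preformed 1 h, compound exposure 1 h, room temperature, dark; test system: Cerulean-labeled Runt domain protein; amount: 100 nM per protein; buffer or medium: Tris 50 mM pH 7.5, KCl, K2SO4, 0.01% BSA; read-out: loss of energy transfer signal; detection: FRET fluorescence; controls: 5 µM unlabeled CBFb as full-inhibition high control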
RanGTP-Imp inh: disruptors of Ran-importin-beta complex formation – biochemical, FRET, CFP-Ran, YFP-importin-beta, homogeneous, primary screen. cell-free CFP-Ran/YFP-importin-beta FRET ratio. inhibition, % (test concentration not listed). 300,000 tested, 1.1% active. AID 2216;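 active = more than half of the replicate wells show a fall in the fluorescence ratio signal beyond about 16%, limit read from the data, passing the limit was not always enough; inconclusive = exactly half of the replicate wells pass the set limit; inactive = fewer than half of replicates pass the limit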;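 note: 0% = DMSO wells and 100% = Ran loaded with GDP instead of GTP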
Wee1 degr inh: blocks degradation of human Wee1 kinase | HeLa Luc-Wee1K328M stability, luciferase luminescence; 100% = proteasome inhibitor MG132 effect | 220,000 tested, 1.2% active | reporter increase, % at 5 µM | P30291;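 active = activation above the mean of all tested compounds plus 3 SD, set per screening run, cut at about 8.8% in these data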;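 note: cells exposed to compound for 20 h before luminescence read; 0% = DMSO alone and 100% = MG132 at 30 µM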
AI-2 QS modul: modulators of Vibrio harveyi AI-2 quorum sensing system. Vibrio harveyi JMH597 AI-2 luminescence/OD600 ratio, 9 h; hits give low values; strain lacks LuxN and CqsS sensors; 0 = neutral-control median. activity change, % at 7.5 µM. 300,000 tested, 0.4% active. AID 2094; in the data active = activity change below about -75%, passing the limit was not always enough; inconclusive = no clear call, values can overlap the other calls;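 note: luminescence divided by OD600 gain over 9 h not by final OD600 alone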
proKLK7 act conf: proKLK7 activation, confirmation; shares compounds with KLK7 zymogen act; purified proKLK7, EDANS-DABCYL substrate fluorescence; scaled: vehicle 0, mature enzyme 100; activation, % at 7 µM; 3,200 tested, 68% active;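 active = activation, as change over the incubation, above the mean of all tested compounds plus 3 SD, cut at about 13% in these data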
EDANS interfere: optically interferes with EDANS-DABCYL signal, flagging KLK7 hits. shares compounds with KLK7 zymogen act. EDANS-DABCYL substrate fluorescence interference, no enzyme, 4 h; solvent 0%, active enzyme control 100%. activation, % at 7 µM. 3,200 tested, 80% active. AID 686952;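 active = activation above the all-compound mean plus 3 SD, ignoring values outside control-based bounds, cut at about 4.8% in these data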;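 note: value is the 4 h activation minus the activation read at time zero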
Active calls of the source: *; ? = inconclusive; nt = not tested or not shown.

SMILES	KLK7 zymogen act	Runt-SMMHC FRET	Runt-CBFb FRET	RanGTP-Imp inh	Wee1 degr inh	AI-2 QS modul	proKLK7 act conf	EDANS interfere
O=C(Oc1ccc2c3c(c(=O)oc2c1)CCCC3)c1cccs1	-24	32	17	3	0	23	nt	nt
CCCCNC(=O)/C=C/c1cccs1	0	3	-3	-2	-3	2	nt	nt
CC1C=CCC2C(=O)N(c3ccc(OC(=O)c4cccs4)cc3)C(=O)C12 (configuration not stated)	1	-1	0	6	-2	1	nt	nt
O=C(COC(=O)Cc1ccccc1F)Nc1cccc(S(=O)(=O)NC2=NCCCCC2)c1	1	-2	-1	-3	0	20	nt	nt
CCOC(=O)/C(=C(/C)N)C1CC(=O)NC1=O (configuration not stated)	33*	nt	nt	nt	nt	nt	37*	37*
CCOc1ccccc1C(=O)Oc1ccc2ccc(=O)oc2c1	190*	nt	nt	-3	nt	25	305*	248*
COCCNS(=O)(=O)c1ccc2c3c(cccc13)C(=O)N2C	28*	90	-15	23*	2	8	78*	88*
CCOc1ccc(-c2cc(C)n3nc(C(N)=O)cc3n2)cc1	30*	-4	-1	3	1	23	49*	56*
Cc1ccc(S(=O)(=O)N2CCOC23CCN(C(=O)C(=O)NCCC(C)C)CC3)cc1	0	nt	nt	-1	nt	-12	nt	nt
O=C(Nc1ccc2c(c1)OCO2)C(c1ccc(Cl)cc1)N1CCC2(CC1)OCCO2 (configuration not stated)	18*	-1	-1	0	-1	10	0	-1
CCOC(=O)NN1C(=O)c2ccccc2NC1C (configuration not stated)	13*	4	nt	-4	-1	-12	25*	28*
COC1=C[C@H](C(=O)NC2CCN(Cc3ccccc3)CC2)[C@H](C)[C@@H](c2ccccc2)CC1=O	0	nt	nt	nt	nt	nt	nt	nt
O=C(COC(=O)c1ccccc1NCCO)NNC(=O)c1cccs1	38*	nt	nt	0	nt	13	35*	37*
N#Cc1c(N)n(CCOC(=O)c2cccc([N+](=O)[O-])c2)c2nc3ccccc3nc12	83*	31	4	4	-2	11	91*	88*
CCOC(=O)C1=C(CSc2nc(C)cc(C)c2C#N)OC(N)=C(C#N)C1c1ccccc1 (configuration not stated)	26*	29	23	?	1	30	33*	30*
Cc1cc(NCCN2CCCCC2)n2c(nc3ccccc32)c1C#N	nt	14	6	8	0	1	nt	nt
O=C(Nc1ccc(-c2nc3ccccc3[nH]2)cc1)c1cccc(N2C(=O)CCC2=O)c1	127*	15	3	1	0	15	167*	171*
COCCCNC(=O)[C@@H](Cc1ccccc1)NC(=O)[C@H]1O[C@@H](n2ccc(=O)[nH]c2=O)[C@H](O)[C@@H]1O	0	nt	nt	nt	nt	nt	nt	nt
Cc1ccc(NC(=O)COC(=O)/C=C/c2c(C)nn(-c3ccc(F)cc3)c2Cl)cc1F	0	0	1	-1	-1	20	nt	nt
COC(=O)C1CN(Cc2cn(Cc3ccc(C)cc3)nn2)CCS(=O)(=O)N1Cc1ccc(C)cc1 (configuration not stated)	0	nt	nt	nt	nt	nt	nt	nt
O=C(CN1C(=O)NC2(CCCCCCC2)C1=O)NC(=O)NCc1ccco1	1	-2	-2	5	0	5	nt	nt
CC(=O)NN1C(=O)c2ccccc2NC1c1cccc([N+](=O)[O-])c1 (configuration not stated)	0	nt	nt	-4	nt	10	nt	nt
O=C(NCc1ccc(F)cc1)Nc1ccc(Cl)cc1	1	-3	4	-3	4	?	nt	nt
Nc1ccc2nc3c(c(Cl)c2c1)CCCC3	14*	-21	11	4	-3	9	1	1
COc1ccc(-c2nc(C(=O)O)cs2)cc1OC	1	-1	0	3	-1	19	nt	nt
SMILES	KLK7 zymogen act	Runt-SMMHC FRET	Runt-CBFb FRET	RanGTP-Imp inh	Wee1 degr inh	AI-2 QS modul	proKLK7 act conf	EDANS interfere
CC(=O)Nc1cccc(-c2cc3c(c4c2ccn4C)C2CCC3O2)c1 (configuration not stated)	2	nt	nt	nt	nt	nt	nt	nt
CCN(C(=O)c1cc2c(=O)n3cccc(C)c3nc2n1CCCOC)C1CCCCC1	-2	nt	nt	7	nt	16	nt	nt
CC(C)(C)c1ccc(C(=O)N2CCCC2)s1	1	-1	0	3	-2	24	nt	nt
Nc1[nH]c(C(=O)c2ccccc2)c(-c2ccc(Cl)cc2)c1C(=O)c1c[nH]c2cc(F)ccc12	0	nt	nt	nt	nt	nt	nt	nt
N#Cc1c2c(c(Nc3ccc(F)cc3)n3c1nc1ccccc13)CCCC2	1	nt	nt	nt	nt	nt	nt	nt
Cc1ccc(C(=O)NCC(=O)N/N=C/c2sccc2C)cc1[N+](=O)[O-]	0	-2	-3	2	-2	17	nt	nt
N#CCSc1nnc(CNc2ccc(F)cc2)o1	0	6	6	3	1	23	nt	nt
CCCSC1=C(C#N)C(c2ccc(OC)cc2)C2=C(CC(C)(C)CC2=O)N1 (configuration not stated)	16*	5	3	2	0	37	-1	-1
Cc1ccc(S(=O)(=O)NCCC(=O)Oc2ccc3ccc(=O)oc3c2)cc1	49*	56*	36	8	4	15	613*	626*
CCCCc1cc(=O)oc2c(CN(C)C)c(O)ccc12	55*	107*	48	10	-3	4	63*	66*

Screening data from PubChem BioAssay.
